Results reported in ChEMBL document CHEMBL1136006, “New PET imaging agent for the serotonin transporter: [(18)F]ACF (2-[(2-amino-4-chloro-5-fluorophenyl)thio]-N,N-dimethyl-benzenmethanamine)” (J Med Chem, 2002).

What was measured:
Rattus norvegicus [1] = species: Rattus norvegicus; assay: Organ distribution of [18F]-ACF radiolabeled compound in rat lung after 240 min; assay type: ADME, organism-based; conditions: in vivo, 4 h
How it was run: (§1)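 Under ether anesthesia, 30 μCi no-carrier-added tracer in 0.2 mL saline injected into the femoral vein. Rats killed by cardiac excision at the stated time. Organs were removed, weighed and counted; % dose/organ was calculated against counts of a 1% initial-dose standard. Three rats per time, average ± SD.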

Rattus norvegicus [2] = assay: Ratio of effect of pretreatment with (+)-McN5652 with a dose of 2 mg/kg (i.v.) on specific binding of [18F]ACF in rat brain cortex to that of cerebellum; assay type: ADME, organism-based; design: dose 2 mg/kg, route intravenous; conditions: in vivo, iv
How it was run: (§2)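 Rats (three per point) pretreated iv with competing drug at 2 mg/kg or saline (control) 5 min before iv [18F]ACF (50 μCi). At 1 h post tracer, brain regions (cortex, striatum, hippocampus, cerebellum, hypothalamus, remainder) dissected, weighed, counted as % dose/g and expressed as ratio to cerebellum. Average ± SD; ANOVA with Dunnett's test vs saline controls, p < 0.05.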

Rattus norvegicus [3] = species: Rattus norvegicus; assay: Organ distribution of [18F]ACF radiolabeled compound in rat kidney after 30 min; assay type: ADME, organism-based; conditions: in vivo, 0.5 h
How it was run: (§3)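 Rats, three per time point, under ether anesthesia; 30 μCi tracer in 0.2 mL saline injected into femoral vein. Sacrificed by cardiac excision under ether at 2, 30, 60, 120 or 240 min. Organs removed, weighed and counted; % dose/organ calculated against counts of 1% of initial dose counted at the same time. Average of three rats ± SD.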

Rattus norvegicus [4] = species: Rattus norvegicus; assay: Regional brain distribution of [18F]-ACF radiolabeled compound in rat hypothalamus after 120 min; assay type: ADME, organism-based; conditions: in vivo, 2 h
How it was run: (§4)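 Rats (three per group) under ether anesthesia got 30 μCi tracer in 0.2 mL saline into the femoral vein and were killed by cardiac excision at the stated time. Cortex, striatum, hippocampus, cerebellum, hypothalamus and the rest of brain were dissected, weighed and gamma counted. %dose/g was taken against counts of a diluted initial dose. Regional ratios are each region's %dose/g over cerebellum's. Mean ± SD.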

Rattus norvegicus [5] = species: Rattus norvegicus; assay: Organ distribution of [18F]-ACF radiolabeled compound in rat spleen after 120 min; assay type: ADME, organism-based; conditions: in vivo, 2 h; how it was run: as §1
Rattus norvegicus [6] = species: Rattus norvegicus; assay: Ratio of regional brain distribution of [18F]ACF radiolabeled compound in rat hypothalamus to that of cerebellum after 240 min; assay type: ADME, organism-based; conditions: in vivo, 4 h; how it was run: as §4
Rattus norvegicus [7] = assay: Effect of pretreatment with (+)-McN5652 with a dose of 2 mg/kg (i.v.) on specific binding of [18F]ACF in rat brain blood; assay type: ADME, organism-based; design: dose 2 mg/kg, route intravenous; conditions: in vivo, iv
How it was run: (§5)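 Rats pretreated iv with drug (2 mg/kg) or saline 5 min before iv [18F]ACF (50 μCi). Sacrificed 1 h after tracer. Brain regions were dissected, weighed and counted, and % dose/g was calculated against a diluted initial dose. Drug-treated rats were compared with saline controls by ANOVA/Dunnett's test (p<0.05). Three rats per point, average ± SD.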

Rattus norvegicus [8] = species: Rattus norvegicus; assay: Organ distribution of [18F]ACF radiolabeled compound in rat kidney after 120 min; assay type: ADME, organism-based; conditions: in vivo, 2 h; how it was run: as §3
Rattus norvegicus [9] = species: Rattus norvegicus; assay: Ratio of regional brain distribution of [18F]-ACF radiolabeled compound in rat cerebellum to that of cerebellum after 2 min; assay type: ADME, organism-based; conditions: in vivo
How it was run: (§6)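 Rats, three per time point, given 30 μCi tracer in 0.2 mL saline into femoral vein under ether anesthesia; killed at 2, 30, 60, 120 or 240 min. Cortex, striatum, hippocampus, cerebellum, hypothalamus and rest of brain dissected, weighed, counted; % dose/g against diluted initial dose, then each region divided by cerebellum. Average of three rats ± SD.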

Rattus norvegicus [10] = species: Rattus norvegicus; assay: Organ distribution of [18F]-ACF radiolabeled compound in rat lung after 2 min; assay type: ADME, organism-based; conditions: in vivo; how it was run: as §1
Rattus norvegicus [11] = species: Rattus norvegicus; assay: Ratio of regional brain distribution of [18F]ACF radiolabeled compound in rat cerebellum to that of cerebellum after 240 min; assay type: ADME, organism-based; conditions: in vivo, 4 h; how it was run: as §4
Rattus norvegicus [12] = species: Rattus norvegicus; assay: Ratio of regional brain distribution of [18F]ACF radiolabeled compound in rat cortex to that of cerebellum after 60 min; assay type: ADME, organism-based; conditions: in vivo, 1 h; how it was run: as §4
Rattus norvegicus [13] = species: Rattus norvegicus; assay: Ratio of regional brain distribution of [18F]ACF radiolabeled compound in rat remainder to that of cerebellum after 60 min; assay type: ADME, organism-based; conditions: in vivo, 1 h; how it was run: as §4
Rattus norvegicus [14] = assay: Ratio of effect of pretreatment with nisoxatine with a dose of 2 mg/kg (i.v.) on specific binding of [18F]ACF in rat brain cerebellum to that of cerebellum; assay type: ADME, organism-based; design: dose 2 mg/kg, route intravenous; conditions: in vivo, iv; how it was run: as §2
Rattus norvegicus [15] = species: Rattus norvegicus; assay: Organ distribution of [18F]-ACF radiolabeled compound in rat heart after 30 min; assay type: ADME, organism-based; conditions: in vivo, 0.5 h; how it was run: as §1
Rattus norvegicus [16] = assay: Effect of pretreatment with […] with a dose of 2 mg/kg (i.v.) on specific binding of [18F]ACF in rat brain hippocampus; assay type: ADME, organism-based; design: dose 2 mg/kg, route intravenous; conditions: in vivo, iv; how it was run: as §5
Rattus norvegicus [17] = species: Rattus norvegicus; assay: Ratio of regional brain distribution of [18F]-ACF radiolabeled compound in rat hippocampus to that of cerebellum after 2 min; assay type: ADME, organism-based; conditions: in vivo; how it was run: as §6
Rattus norvegicus [18] = species: Rattus norvegicus; assay: Organ distribution of [18F]-ACF radiolabeled compound in rat lung after 60 min; assay type: ADME, organism-based; conditions: in vivo, 1 h; how it was run: as §1
Rattus norvegicus [19] = species: Rattus norvegicus; assay: Organ distribution of [18F]ACF radiolabeled compound in rat kidney after 2 min; assay type: ADME, organism-based; conditions: in vivo; how it was run: as §3
Rattus norvegicus [20] = species: Rattus norvegicus; assay: Regional brain distribution of [18F]ACF radiolabeled compound in rat hippocampus after 2 min; assay type: ADME, organism-based; conditions: in vivo; how it was run: as §4
Rattus norvegicus [21] = assay: Ratio of effect of pretreatment with methylphenidate with a dose of 2 mg/kg (i.v.) on specific binding of [18F]ACF in rat brain cerebellum to that of cerebellum; assay type: ADME, organism-based; design: dose 2 mg/kg, route intravenous; conditions: in vivo, iv; how it was run: as §2
Rattus norvegicus [22] = assay: Effect of pretreatment with nisoxatine with a dose of 2 mg/kg (i.v.) on specific binding of [18F]ACF in rat brain remainder; assay type: ADME, organism-based; design: dose 2 mg/kg, route intravenous; conditions: in vivo, iv; how it was run: as §5
Rattus norvegicus [23] = species: Rattus norvegicus; assay: Organ distribution of [18F]-ACF radiolabeled compound in rat skin after 30 min; assay type: ADME, organism-based; conditions: in vivo, 0.5 h; how it was run: as §1
Rattus norvegicus [24] = species: Rattus norvegicus; assay: Organ distribution of [18F]ACF radiolabeled compound in rat blood after 240 min; assay type: ADME, organism-based; conditions: in vivo, 4 h; how it was run: as §3
Rattus norvegicus [25] = species: Rattus norvegicus; assay: Regional brain distribution of [18F]ACF radiolabeled compound in rat striatum after 60 min; assay type: ADME, organism-based; conditions: in vivo, 1 h
How it was run: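 Rats, three per group, under ether anaesthesia, given 30 μCi no-carrier-added tracer in 0.2 mL saline into the femoral vein. They were killed at the stated time by cardiac excision under ether. Striatum and other brain regions were dissected, weighed and counted. %dose/g was calculated against counts of 1% of the injected dose, as mean ± SD of three rats.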

Rattus norvegicus [26] = species: Rattus norvegicus; assay: Organ distribution of [18F]ACF radiolabeled compound in rat bone after 60 min; assay type: ADME, organism-based, Bone element; conditions: in vivo, 1 h; how it was run: as §3
Rattus norvegicus [27] = assay: Effect of pretreatment with (+)-McN5652 with a dose of 2 mg/kg (i.v.) on specific binding of [18F]ACF in rat brain remainder; dose/g; assay type: ADME, organism-based; design: dose 2 mg/kg, route intravenous; conditions: in vivo, iv; how it was run: as §5
Rattus norvegicus [28] = assay: Effect of pretreatment with methylphenidate with a dose of 2 mg/kg (i.v.) on specific binding of [18F]ACF in rat brain hippocampus; assay type: ADME, organism-based; design: dose 2 mg/kg, route intravenous; conditions: in vivo, iv; how it was run: as §5
Rattus norvegicus [29] = species: Rattus norvegicus; assay: Organ distribution of [18F]ACF radiolabeled compound in rat blood after 30 min; assay type: ADME, organism-based; conditions: in vivo, 0.5 h; how it was run: as §3
Rattus norvegicus [30] = assay: Ratio of effect of pretreatment with (+)-McN5652 with a dose of 2 mg/kg (i.v.) on specific binding of [18F]ACF in rat brain remainder to that of cerebellum; assay type: ADME, organism-based; design: dose 2 mg/kg, route intravenous; conditions: in vivo, iv; how it was run: as §2
Rattus norvegicus [31] = species: Rattus norvegicus; assay: Organ distribution of [18F]-ACF radiolabeled compound in rat liver after 120 min; assay type: ADME, organism-based; conditions: in vivo, 2 h; how it was run: as §1
Rattus norvegicus [32] = species: Rattus norvegicus; assay: Regional brain distribution of [18F]-ACF radiolabeled compound in rat remainder (rest of brain) after 240 min; assay type: ADME, organism-based; conditions: in vivo, 4 h; how it was run: as §4
Rattus norvegicus [33] = species: Rattus norvegicus; assay: Organ distribution of [18F]-ACF radiolabeled compound in rat skin after 240 min; assay type: ADME, organism-based; conditions: in vivo, 4 h; how it was run: as §1
Rattus norvegicus [34] = assay: Effect of pretreatment with methylphenidate with a dose of 2 mg/kg (i.v.) on specific binding of [18F]ACF in rat brain blood; assay type: ADME, organism-based; design: dose 2 mg/kg, route intravenous; conditions: in vivo, iv; how it was run: as §5

SMILES: CN(C)Cc1ccccc1Sc1cc(F)c(Cl)cc1N
- Dose/g (Rattus norvegicus [1]): 0.15 % dose/organ
- Ratio (Rattus norvegicus [2]): 1.43
- Dose/g (Rattus norvegicus [3]): 2.64 % dose/organ
- Dose/g (Rattus norvegicus [4]): 0.17%
- Dose/g (Rattus norvegicus [5]): 0.06 % dose/organ
- Ratio (Rattus norvegicus [6]): 2.37
- Dose/g (Rattus norvegicus [7]): 0.26%
- Dose/g (Rattus norvegicus [8]): 0.78 % dose/organ
- Ratio (Rattus norvegicus [9]): 1
- Dose/g (Rattus norvegicus [10]): 14.9 % dose/organ
- Ratio (Rattus norvegicus [11]): 1
- Ratio (Rattus norvegicus [12]): 2.1
- Ratio (Rattus norvegicus [13]): 2.56
- Ratio (Rattus norvegicus [14]): 1
- Dose/g (Rattus norvegicus [15]): 0.18 % dose/organ
- Dose/g (Rattus norvegicus [16]): 0.46%
- Ratio (Rattus norvegicus [17]): 1.24
- Dose/g (Rattus norvegicus [18]): 0.73 % dose/organ
- Dose/g (Rattus norvegicus [19]): 6.97 % dose/organ
- Dose/g (Rattus norvegicus [20]): 1.6%
- Ratio (Rattus norvegicus [21]): 1
- Dose/g (Rattus norvegicus [22]): 0.41%
- Dose/g (Rattus norvegicus [23]): 6.51 % dose/organ
- Dose/g (Rattus norvegicus [24]): 2.33 % dose/organ
- Dose/g (Rattus norvegicus [25]): 0.45%
- Dose/g (Rattus norvegicus [26]): 0.08 % dose/organ
- Dose/g (Rattus norvegicus [27]): 0.23%
- Dose/g (Rattus norvegicus [28]): 0.43%
- Dose/g (Rattus norvegicus [29]): 4.52 % dose/organ
- Ratio (Rattus norvegicus [30]): 1.37
- Dose/g (Rattus norvegicus [31]): 5.9 % dose/organ
- Dose/g (Rattus norvegicus [32]): 0.03%
- Dose/g (Rattus norvegicus [33]): 1.53 % dose/organ
- Dose/g (Rattus norvegicus [34]): 0.28%
